In ChEMBL document CHEMBL3120090, “High-affinity recognition of HIV-1 frameshift-stimulating RNA alters frameshifting in vitro and interferes with HIV-1 infectivity” (J Med Chem, 2014):
Active and inactive are the calls of the source. No cut-off for these calls is given here.

What was measured:
[1] = test system: Human immunodeficiency virus 1; assay: Antiviral activity against HIV-1 NL4-3 assessed as reduction in viral infectivity in human TZM-bl cells after 48 hrs by firefly luciferase reporter gene assay; type: functional, organism-based; settings: Human immunodeficiency virus 1, NL4-3, TZM-bl
Outline: (§1)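 Single-round infectivity of VSV-G pseudotyped HIV-1 (pDHIV3-GFP, NL4-3 genes minus nef/env) made in transfected HEK293T producer cells. Compounds added to producers 4 h post-transfection; virions harvested at 24 h, filtered, normalized by p24 ELISA. TZM-bl cells (10,000/well) infected with 500 pg p24/well in triplicate for 48 h; LTR-driven firefly luciferase luminescence read. EC50 derived from concentration series.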

HEK293FT [2] = assay: Binding affinity to HTLV-2 FSS RNA transfected in HEK293FT cells at 1 to 50 uM after 36 hrs by Renilla/firefly luciferase reporter gene assay; type: cell-based; settings: Human T-lymphotropic virus 2
Outline: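 HEK293FT cells transiently transfected with pDualHTLV-2(−1) (Fluc made only via −1 frameshift at the HTLV-2 site) and treated 5 h later with compound (0–50 μM) in triplicate for 36 h at 37 °C. Fluc/Rluc ratio from lysate, relative to untreated transfected cells. Error is SEM.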

HEK293FT [3] = assay: Binding affinity to HIV-1 FSS RNA transfected in HEK293FT cells after 36 hrs by Renilla/firefly luciferase reporter gene assay; type: cell-based; settings: Human immunodeficiency virus 1
Outline: (§2)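 HEK293FT cells (1.5 × 10^4/well) transiently transfected with pDualHIV(−1) or in-frame pDualHIV(0) Rluc–FSS–Fluc plasmid (0.2 μg). Compound (0–50 μM) added 5 h later, in triplicate, for 36 h at 37 °C. Fluc/Rluc ratio from lysate, expressed relative to untreated transfected cells (100%). Error is SEM.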

HEK293FT [4] = assay: Binding affinity to HIV-1 FSS RNA transfected in HEK293FT cells at 50 uM after 36 hrs by Renilla/firefly luciferase reporter gene assay; type: cell-based; settings: Human immunodeficiency virus 1; outline: as §2
[5] = Cytotoxicity against HEK293FT cells assessed as cell viability at <60 uM after 24 hrs by WST-1 assay; type: cell-based; settings: human
Outline: (§3)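 HEK293FT cells at 80% confluence in DMEM/10% FBS exposed to compound (up to 0.5 mM) or a water control, in triplicate, for 24 h at 37 °C. WST-1 reagent then added for 2 h. Absorbance at 450 minus 690 nm, blank-corrected, plotted against concentration. Error is SD of three measurements.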

[6] = Cellular uptake in nucleus of HEK293FT cells at 50 uM measured for 12 hrs by fluorescence microscopy; type: ADME, cell-based; settings: human
[7] = Cellular uptake in cytoplasm of HEK293FT cells at 50 uM measured for 12 hrs by fluorescence microscopy; type: ADME, cell-based; settings: human
[8] = (§4) Binding affinity to HIV-1 FSS RNA in HBS buffer at pH 7.4 assessed as dissociation rate by surface plasmon resonance analysis; design: species or system Human immunodeficiency virus 1
Outline: (§5)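 RNA captured on SPR chips at low (~300 RU) and high (~1200 RU) density, each measured once. Compound flowed in HBS (0.01 M HEPES, 0.150 M NaCl, pH 7.4) at 60 μL/min over at least five concentrations, each injected at least twice. A 20 s 0.5 or 1 M NaCl pulse regenerated the chip where needed. Reference-subtracted, blank-corrected sensorgrams (association plus dissociation) were globally fit to 1:1 Langmuir; error is standard error of the fit.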

[9] = test system: Human immunodeficiency virus 1; assay: Binding affinity to HIV-1 FSS RNA in HBS buffer at pH 7.4 assessed as association rate by surface plasmon resonance analysis; outline: as §5
[10] = Selectivity ratio of KD for yeast tRNA to KD for HIV-1 FSS RNA
Outline: (§6)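 Ratios of fluorescence-titration KD values (20 mM HEPES, 150 mM NaCl; compound 1 μM): KD for FSS DNA or total yeast tRNA divided by KD for HIV-1 FSS RNA.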

[11] = Binding affinity to yeast tRNA after 10 mins by fluorescence titration analysis; design: species or system Saccharomyces cerevisiae
Outline: (§7)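 Solution fluorescence titration in 20 mM HEPES, 150 mM NaCl. Compound at 1 μM, titrated with unlabeled HIV-1 FSS RNA (10 μM stock), FSS DNA or yeast tRNA (40 μM stocks). 10 min equilibration after each addition. Quenching of benzo[g]quinoline fluorescence read in triplicate 1 min apart, corrected for dilution; KD from saturable quenching. Error is SD.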

[12] = Binding affinity to FSS DNA (unknown origin) after 10 mins by fluorescence titration analysis; outline: as §7
[13] = Binding affinity to HIV-1 FSS RNA after 10 mins by fluorescence titration analysis; design: species or system Human immunodeficiency virus 1; outline: as §7
[14] = test system: Human T-lymphotropic virus 2; assay: Binding affinity to HTLV-2 FSS RNA up to 3 uM by surface plasmon resonance analysis
[15] = Binding affinity to HIV-1 FSS RNA in HBS buffer at pH 7.4 by surface plasmon resonance analysis; design: species or system Human immunodeficiency virus 1; outline: as §5
[16] = Binding affinity to HIV-1 FSS RNA in 20 mM HEPES buffer assessed as dissociation rate by surface plasmon resonance analysis in presence of 150 mM NaCl, 5 mM MgCl2 and 0.005 % tween-20; design: species or system Human immunodeficiency virus 1
Outline: (§8)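 SPR with HIV-1 FSS RNA captured on low-density (~300 RU) and high-density (~1200 RU) chips. Compound flowed at 50 μL/min in 20 mM HEPES, 150 mM NaCl, 5 mM MgCl2, 0.005% Tween-20. 0.5 or 1 M NaCl regeneration as needed. Each concentration injected at least twice. Kinetic constants and KD from individual fits of reference-subtracted sensorgrams.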

[17] = test system: Human immunodeficiency virus 1; assay: Binding affinity to HIV-1 FSS RNA in 20 mM HEPES buffer assessed as association rate by surface plasmon resonance analysis in presence of 150 mM NaCl, 5 mM MgCl2 and 0.005 % tween-20; outline: as §8
[18] = Binding affinity to HIV-1 FSS RNA in 20 mM HEPES buffer by surface plasmon resonance analysis in presence of 150 mM NaCl, 5 mM MgCl2 and 0.005 % tween-20; design: species or system Human immunodeficiency virus 1; outline: as §8
[19] = test system: Human immunodeficiency virus 1; assay: Increase in HIV-1 NL4-3 reverse transcriptase p66/51 level at 10 to 40 uM by Western blotting analysis; type: functional, organism-based
Outline: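 Pseudotyped virions from compound-treated producer cells, equal loads by p24 ELISA, pelleted through 20% sucrose at 100,000g. Western blot for RT and p24. Densitometry of nonsaturated bands gave p160/(p66+p51) and total RT/p24 ratios.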

[20] = test system: Human immunodeficiency virus 1; assay: Antiviral activity against HIV-1 NL4-3 assessed as reduction in viral production […] after 24 hrs by fluorescence microscopy; type: functional, organism-based
Outline: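 HEK293T producer cells transfected with GFP-marked pseudotyped HIV-1 vector plus VSV-G and treated with compound 4 h after transfection. Proviral GFP expression imaged by fluorescence microscopy 24 h after treatment, before virions were harvested.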

[21] = test system: Human immunodeficiency virus 1; assay: Antiviral activity against HIV-1 NL4-3 assessed as reduction in viral infectivity in human TZM-bl cells at 40 uM after 48 hrs by firefly luciferase reporter gene assay; type: functional; design: scale not given: the % may be the effect or the level left
[22] = test system: Human immunodeficiency virus 1; assay: Antiviral activity against HIV-1 NL4-3 infected in TZM-bl cells after 24 hrs
[23] = Selectivity ratio of KD for FSS DNA (unknown origin) to KD for HIV-1 FSS RNA; outline: as §6
[24] = test system: Human immunodeficiency virus 1; assay: Antiviral activity against HIV-1 NL4-3 assessed as reduction in viral infectivity in human TZM-bl cells at 20 uM after 48 hrs by firefly luciferase reporter gene assay; type: functional; design: scale not given: the % may be the effect or the level left; outline: as §1
[25] = Cytotoxicity against HEK293FT cells assessed as cell viability at >10 uM after 24 hrs by WST-1 assay; type: cell-based; settings: human; outline: as §3
[26] = test system: Human immunodeficiency virus 1; assay: as §4; outline: as §5
[27] = Binding affinity to HIV-1 FSS RNA; design: species or system Human immunodeficiency virus 1

CC(C)(C)NC(=O)[C@@H]1CN(Cc2cccnc2)CCN1C[C@@H](O)C[C@@H](Cc1ccccc1)C(=O)N[C@H]1c2ccccc2C[C@H]1O [INDINAVIR]
EC50 [1]: 14.8 nM

CCc1nc2cc3ccccc3cc2cc1C(=O)N[C@@H](C/C=C/C[C@H](NC(=O)c1cc2cc3ccccc3cc2nc1CC)C(=O)N1CCC[C@H]1C(=O)N[C@@H](Cc1ccccc1)C(=O)NCCCN)C(=O)N1CCC[C@H]1C(=O)N[C@@H](Cc1ccccc1)C(=O)NCCCN
Activity (HEK293FT [2]): inactive
Activity (HEK293FT [3]): Dose-dependent effect
Activity (HEK293FT [4]): > 50%
Activity [5]: Non-toxic
Drug uptake [6]: Active
Drug uptake [7]: Active
Dissociation rate constant (koff) [8]: 3.75 ×10⁻³ /s
Ka [9]: 3.99 ×10⁴ /M/s
Ratio [10]: 2.14
Kd [11]: 217 nM
Kd [12]: 118 nM
Kd [13]: 101 nM
Activity [14]: inactive
Kd ([15]; read-out: Kd): 89 nM
Kd [16]: 3.46 ×10⁻³ /s
Ka [17]: 3.68 ×10⁴ /M/s
Kd [18]: 96 nM
Activity [19]: Active
Activity [20]: Dose-dependent effect
EC50 [1]: 25600 nM
Activity [21]: >90%
Activity [22]: Active

CCc1nc2cc3ccccc3cc2cc1C(=O)N[C@@H](C/C=C\C[C@H](NC(=O)c1cc2cc3ccccc3cc2nc1CC)C(=O)N1CCC[C@H]1C(=O)N[C@@H](Cc1ccccc1)C(=O)NCCCN)C(=O)N1CCC[C@H]1C(=O)N[C@@H](Cc1ccccc1)C(=O)NCCCN
Activity (HEK293FT [2]): inactive
Activity (HEK293FT [3]): Dose-dependent effect
Activity (HEK293FT [4]): > 50%
Activity [5]: Non-toxic
Drug uptake [6]: Active
Drug uptake [7]: Active
Dissociation rate constant (koff) [8]: 4.11 ×10⁻³ /s
Ka [9]: 4.25 ×10⁴ /M/s
Ratio [23]: 4
Ratio [10]: 5
Kd [11]: 334 nM
Kd [12]: 265 nM
Kd [13]: 66 nM
Activity [14]: inactive
Kd ([15]; read-out: Kd): 102 nM
Kd [16]: 1.35 ×10⁻³ /s
Ka [17]: 2.17 ×10⁴ /M/s
Kd [18]: 71 nM
Activity [19]: Active
Activity [20]: Dose-dependent effect
EC50 [1]: 3900 nM
Activity [24]: >90%
Activity [22]: Active

CCc1nc2cc3ccccc3cc2cc1C(=O)N[C@@H](CSSC[C@H](NC(=O)c1cc2cc3ccccc3cc2nc1CC)C(=O)N1CCC[C@H]1C(=O)N[C@@H](Cc1ccccc1)C(=O)NCCCN)C(=O)N1CCC[C@H]1C(=O)N[C@@H](Cc1ccccc1)C(=O)NCCCN
Activity (HEK293FT [2]): inactive
Activity (HEK293FT [3]): 25%
Activity [25]: Toxic
Drug uptake [6]: Active
Drug uptake [7]: Active
Dissociation rate constant (koff) [8]: 7.92 ×10⁻³ /s
Ka [9]: 1.07 ×10⁴ /M/s
Kd ([15]; read-out: Kd): 741 nM

NCCCNC(=O)[C@H](Cc1ccccc1)NC(=O)[C@@H]1CCCN1C(=O)[C@@H](N)C/C=C\C[C@H](N)C(=O)N1CCC[C@H]1C(=O)N[C@@H](Cc1ccccc1)C(=O)NCCCN
Activity [14]: inactive

NCCCNC(=O)[C@H](Cc1ccccc1)NC(=O)[C@@H]1CCCN1C(=O)[C@@H](N)C/C=C/C[C@H](N)C(=O)N1CCC[C@H]1C(=O)N[C@@H](Cc1ccccc1)C(=O)NCCCN
Activity (HEK293FT [3]): inactive
Activity (HEK293FT [4]): inactive
Activity [26]: inactive
Activity [9]: inactive
Activity [14]: inactive
Kd [15]: Not Active
Activity [21]: Active

CCc1nc2cc3ccccc3cc2cc1C(=O)N[C@@H](C/C=C\C[C@H](N)C(=O)N1CCC[C@H]1C(=O)N[C@@H](Cc1ccccc1)C(=O)NCCCN)C(=O)N1CCC[C@H]1C(=O)N[C@@H](Cc1ccccc1)C(=O)NCCCN
Dissociation rate constant (koff) [8]: 1.21 ×10⁻² /s
Ka [9]: 4.58 ×10³ /M/s
Activity [14]: inactive
Kd ([15]; read-out: Kd): 2760 nM

C=CC[C@H](NC(=O)c1cc2cc3ccccc3cc2nc1CC)C(=O)N1CCC[C@H]1C(=O)N[C@@H](Cc1ccccc1)C(=O)NCCCN
Dissociation rate constant (koff) [8]: 2.25 ×10⁻² /s
Ka [9]: 1.16 ×10³ /M/s
Kd [13]: 409 nM
Activity [14]: inactive
Kd ([15]; read-out: Kd): 19500 nM

CCc1nc2cc3ccccc3cc2cc1C(=O)N[C@@H](C/C=C/C[C@H](N)C(=O)N1CCC[C@H]1C(=O)N[C@@H](Cc1ccccc1)C(=O)NCCCN)C(=O)N1CCC[C@H]1C(=O)N[C@@H](Cc1ccccc1)C(=O)NCCCN
Dissociation rate constant (koff) [8]: 1.63 ×10⁻¹ /s
Ka [9]: 7.71 ×10³ /M/s
Activity [14]: inactive
Kd ([15]; read-out: Kd): 20700 nM

CCc1nc2ccccc2cc1C(=O)N[C@@H](C/C=C/C[C@H](NC(=O)c1cc2ccccc2nc1CC)C(=O)N1CCC[C@H]1C(=O)N[C@@H](Cc1ccccc1)C(=O)NCCCN)C(=O)N1CCC[C@H]1C(=O)N[C@@H](Cc1ccccc1)C(=O)NCCCN
Dissociation rate constant (koff) [8]: 7.5 ×10⁻³ /s
Ka [9]: 1.62 ×10³ /M/s
Kd ([15]; read-out: Kd): 4660 nM

CN(C)CCCNC(=N)c1ccc(C(=N)NCCCN(C)C)cc1
Kd [27]: 360000 nM
